Activity calls are given as the source filed them.
Legend:
Cavia porcellus [1] = species on record: Cavia porcellus; assay: Inhibition of Na+/K+ ATPase-mediated phosphohydrolase activity in guinea pig myocardium up to 10^-4 M after 30 mins; assay type: tissue-based
How it was run: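 Crude membrane preparation from guinea pig myocardium, holding both (Na+,K+)ATPase and Mg2+-ATPase. Incubated 37 °C, 30 min; substrate consumption under 15% without drug. Activity measured as inorganic phosphate liberated per mg protein per hour. Na+,K+ component taken as total minus Mg2+-ATPase activity, the latter measured without Na+ and K+. Drug range 10^-8–10^-4 M, duplicates.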

Cavia porcellus [2] = species on record: Cavia porcellus; assay: Induction of positive inotropic activity in guinea pig atrium assessed as atrial contractility up to 10^-4 M; assay type: functional, tissue-based; details: Cardiac atrium
How it was run: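 Left auricle from guinea pig in Krebs-Henseleit solution, 32 °C, gassed with O2 containing 5% CO2, resting tension about 1 g. Paced by rectangular pulses (10 ms, 100/min) at 20% above threshold voltage. Change in isometric contraction calculated relative to control atria.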

For `C[C@]12CC[C@H](O)C[C@H]1CC[C@@H]1[C@@H]2CC[C@]2(C)[C@@H](/C=C\C#N)CC[C@@H]12`, the inhibition (Cavia porcellus [1]) was “inactive” and the Activity (Cavia porcellus [2]) was “inactive”.

In the case of `COC(=O)/C=C/[C@H]1CC[C@H]2[C@@H]3CCC4=C[C@@H](O)CC[C@]4(C)[C@H]3CC[C@]12C`, the inhibition (Cavia porcellus [1]) is reported as “inactive” and the Activity (Cavia porcellus [2]) is reported as “inactive”.

`COC(=O)/C=C/[C@H]1CC[C@H]2[C@@H]3CC[C@@H]4C[C@@H](O)CC[C@]4(C)[C@H]3CC[C@]12C` was tested, and the inhibition (Cavia porcellus [1]) was “inactive” and the Activity (Cavia porcellus [2]) was “inactive”.

For `C[C@]12CC[C@H]3[C@@H](CCC4=C[C@@H](O)CC[C@@]43C)[C@@H]1CC[C@@H]2/C=C\C#N`, the inhibition (Cavia porcellus [1]) was “inactive” and the Activity (Cavia porcellus [2]) was “inactive”.

In the case of `COC(=O)/C=C/[C@H]1CC[C@H]2[C@@H]3CC[C@H]4C[C@@H](O)CC[C@]4(C)[C@H]3CC[C@]12C`, the inhibition (Cavia porcellus [1]) is reported as “inactive” and the Activity (Cavia porcellus [2]) is reported as “inactive”.

With `C[C@]12CC[C@H](O)C[C@@H]1CC[C@@H]1[C@@H]2CC[C@]2(C)[C@@H](/C=C\C#N)CC[C@@H]12` the inhibition (Cavia porcellus [1]) was “inactive” and the Activity (Cavia porcellus [2]) was “inactive”.

In the case of `C[C@]12CC[C@@H](O)C[C@H]1CC[C@@H]1[C@@H]2CC[C@]2(C)[C@@H](/C=C\C#N)CC[C@@H]12`, the inhibition (Cavia porcellus [1]) is reported as “inactive” and the Activity (Cavia porcellus [2]) is reported as “inactive”.

For `C[C@]12CC[C@H](O)C[C@@H]1CC[C@@H]1[C@@H]2CC[C@]2(C)[C@@H](/C=C/C#N)CC[C@@H]12`, the inhibition (Cavia porcellus [1]) was “inactive” and the Activity (Cavia porcellus [2]) was “inactive”.

`C[C@]12CC[C@H](O)C[C@H]1CC[C@@H]1[C@@H]2CC[C@]2(C)[C@@H](/C=C/C#N)CC[C@@H]12` was tested, and the inhibition (Cavia porcellus [1]) was “inactive” and the Activity (Cavia porcellus [2]) was “inactive”.

`C[C@]12CC[C@H]3[C@@H](CCC4=C[C@@H](O)CC[C@@]43C)[C@@H]1CC[C@@H]2/C=C/C#N` was tested, and the inhibition (Cavia porcellus [1]) was “inactive” and the Activity (Cavia porcellus [2]) was “inactive”.

In the case of `COC(=O)/C=C/[C@H]1CC[C@H]2[C@@H]3CC[C@@H]4C[C@H](O)CC[C@]4(C)[C@H]3CC[C@]12C`, the inhibition (Cavia porcellus [1]) is reported as “inactive” and the Activity (Cavia porcellus [2]) is reported as “inactive”.

With `C[C@]12CC[C@@H](O)C[C@H]1CC[C@@H]1[C@@H]2CC[C@]2(C)[C@@H](/C=C/C#N)CC[C@@H]12` the inhibition (Cavia porcellus [1]) was “inactive” and the Activity (Cavia porcellus [2]) was “inactive”.

Source: ChEMBL document CHEMBL3228034, “Cardenolide analogues. 9. Synthesis and biological activity of 17beta-carbomethoxyethylene and 17beta-cyanoethylene 14alpha-H steroids” (J Med Chem, 1979)
